ChEMBL document CHEMBL3600378 (J Med Chem, 2015)

Assays:
[1] = molecular target: Beta-3 adrenergic receptor (Homo sapiens, UniProt P13945); assay: Agonist activity at human recombinant beta3-adrenergic receptor expressed in CHO cells assessed as increase of cAMP level after 30 mins; format: functional, cell-based
[2] = molecular target: Beta-2 adrenergic receptor (Homo sapiens, UniProt P07550); assay: Intrinsic activity at human beta2-adrenergic receptor expressed in CHO cells assessed as increase of cAMP level after 30 mins relative to isoproterenol; format: functional, cell-based
Summary of the method: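 Stably transfected CHO cells expressing human β1, β2 or β3 or marmoset β3 receptor were grown in Ham's F-12 with 10% FBS and geneticin, seeded at 2×10⁴ cells/well and grown about 20 h. Cells spent 15 min serum-free, then 30 min with compound in medium containing HEPES and isobutylmethylxanthine. Lysate cAMP was measured by kit. […] EC50 is the half-maximal concentration for each compound.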

Homo sapiens = species on record: Homo sapiens; assay: Selectivity ratio of EC50 for human beta1-adrenergic receptor to EC50 for human beta3-adrenergic receptor
[3] = molecular target: T1, Alpha-1A adrenergic receptor (Homo sapiens) (UniProt P35348); assay: Intrinsic activity at human alpha1A-adrenergic receptor expressed in HEK293 cells assessed as calcium flux by fluorescence assay relative to norepinephrine; format: functional, cell-based
T1 sequence (whole entry): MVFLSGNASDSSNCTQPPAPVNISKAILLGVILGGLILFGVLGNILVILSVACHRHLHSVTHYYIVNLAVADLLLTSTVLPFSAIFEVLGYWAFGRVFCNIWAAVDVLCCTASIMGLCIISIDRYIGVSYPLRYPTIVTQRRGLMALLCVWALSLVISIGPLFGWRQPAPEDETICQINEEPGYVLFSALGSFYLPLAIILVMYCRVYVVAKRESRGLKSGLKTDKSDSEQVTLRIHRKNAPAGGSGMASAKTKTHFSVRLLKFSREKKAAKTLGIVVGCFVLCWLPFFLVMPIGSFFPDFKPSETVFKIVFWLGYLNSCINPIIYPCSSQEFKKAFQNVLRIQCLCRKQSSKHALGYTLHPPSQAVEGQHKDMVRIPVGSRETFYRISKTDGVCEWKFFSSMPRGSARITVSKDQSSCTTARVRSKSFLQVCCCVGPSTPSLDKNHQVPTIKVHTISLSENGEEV

[4] = molecular target: T2, Alpha-1D adrenergic receptor (Homo sapiens, UniProt P25100); assay: Agonist activity at human alpha1D-adrenergic receptor
T2 sequence (P25100 whole entry): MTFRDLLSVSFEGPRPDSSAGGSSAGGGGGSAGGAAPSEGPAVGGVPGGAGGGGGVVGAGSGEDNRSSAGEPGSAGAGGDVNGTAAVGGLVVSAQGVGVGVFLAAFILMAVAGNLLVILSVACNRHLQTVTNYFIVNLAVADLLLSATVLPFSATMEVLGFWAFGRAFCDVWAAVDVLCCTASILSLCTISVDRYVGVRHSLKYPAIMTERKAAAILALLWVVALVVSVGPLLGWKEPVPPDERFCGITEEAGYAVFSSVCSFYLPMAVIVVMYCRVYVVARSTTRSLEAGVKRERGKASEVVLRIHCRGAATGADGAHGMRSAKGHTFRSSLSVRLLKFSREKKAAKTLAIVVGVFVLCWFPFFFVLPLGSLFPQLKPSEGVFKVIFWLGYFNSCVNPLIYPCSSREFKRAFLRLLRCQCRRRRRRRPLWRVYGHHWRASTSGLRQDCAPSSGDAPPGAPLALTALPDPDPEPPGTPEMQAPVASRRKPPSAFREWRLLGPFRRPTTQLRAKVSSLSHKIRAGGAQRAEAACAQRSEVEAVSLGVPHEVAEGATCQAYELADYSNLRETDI

[5] = molecular target: T3, Alpha-2A adrenergic receptor (Homo sapiens, UniProt P08913); assay: Agonist activity at human alpha2A-adrenergic receptor
T3 sequence (P08913 whole entry): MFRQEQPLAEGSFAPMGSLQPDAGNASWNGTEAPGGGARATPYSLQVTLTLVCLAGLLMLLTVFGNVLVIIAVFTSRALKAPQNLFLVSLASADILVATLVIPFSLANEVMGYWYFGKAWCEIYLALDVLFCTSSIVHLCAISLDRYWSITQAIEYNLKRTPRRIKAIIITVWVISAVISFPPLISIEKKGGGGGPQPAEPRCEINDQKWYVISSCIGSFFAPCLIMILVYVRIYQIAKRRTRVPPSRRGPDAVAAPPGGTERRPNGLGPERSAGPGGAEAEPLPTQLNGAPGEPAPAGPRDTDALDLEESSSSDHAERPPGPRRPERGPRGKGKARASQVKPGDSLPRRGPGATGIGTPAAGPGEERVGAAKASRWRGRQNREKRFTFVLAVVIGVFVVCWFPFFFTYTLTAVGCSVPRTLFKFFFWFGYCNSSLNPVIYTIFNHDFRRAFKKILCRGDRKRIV

[6] = molecular target: T4, Alpha-2B adrenergic receptor (Homo sapiens, UniProt P18089); assay: Agonist activity at human alpha2B-adrenergic receptor
T4 sequence (P18089 whole entry): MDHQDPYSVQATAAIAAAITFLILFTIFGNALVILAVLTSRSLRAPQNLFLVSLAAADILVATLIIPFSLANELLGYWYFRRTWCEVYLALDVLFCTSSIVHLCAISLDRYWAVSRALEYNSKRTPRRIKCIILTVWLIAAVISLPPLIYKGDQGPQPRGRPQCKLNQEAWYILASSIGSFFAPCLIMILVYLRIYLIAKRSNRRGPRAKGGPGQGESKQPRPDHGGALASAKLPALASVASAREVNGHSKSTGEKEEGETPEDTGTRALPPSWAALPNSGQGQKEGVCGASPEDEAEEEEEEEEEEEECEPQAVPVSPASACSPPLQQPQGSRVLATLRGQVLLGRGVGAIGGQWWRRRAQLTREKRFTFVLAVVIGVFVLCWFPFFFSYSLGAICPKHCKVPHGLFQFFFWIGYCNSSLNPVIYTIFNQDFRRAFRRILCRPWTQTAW

Rattus norvegicus [7] = assay: Cardiotoxicity in anesthetized Sprague-Dawley rat assessed as increase in heart rate at 3 mg/kg, iv measured for 30 mins relative to control; format: toxicity, organism-based; settings: in vivo, 0.5 h
Summary of the method: (§1)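 Male Sprague-Dawley rats (200-300 g) were anesthetized with sodium pentobarbital (50 mg/kg i.p. plus 25 mg/kg s.c.). The compound was injected via the cannulated left femoral vein once BP and HR were stable, and HR and MBP were recorded for 30 min. Results are the maximum % increase or decrease from baseline, as mean ± SEM. Where given, silodosin (0.01 mg/kg iv) preceded the compound.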

Rattus norvegicus [8] = assay: Cardiotoxicity in anesthetized Sprague-Dawley rat assessed as increase in mean blood pressure at 3 mg/kg, iv measured for 30 mins relative to control; format: toxicity, organism-based; settings: in vivo, 0.5 h; summary of the method: as §1

Chain of Beta-2 adrenergic receptor (P07550 whole entry, looked up): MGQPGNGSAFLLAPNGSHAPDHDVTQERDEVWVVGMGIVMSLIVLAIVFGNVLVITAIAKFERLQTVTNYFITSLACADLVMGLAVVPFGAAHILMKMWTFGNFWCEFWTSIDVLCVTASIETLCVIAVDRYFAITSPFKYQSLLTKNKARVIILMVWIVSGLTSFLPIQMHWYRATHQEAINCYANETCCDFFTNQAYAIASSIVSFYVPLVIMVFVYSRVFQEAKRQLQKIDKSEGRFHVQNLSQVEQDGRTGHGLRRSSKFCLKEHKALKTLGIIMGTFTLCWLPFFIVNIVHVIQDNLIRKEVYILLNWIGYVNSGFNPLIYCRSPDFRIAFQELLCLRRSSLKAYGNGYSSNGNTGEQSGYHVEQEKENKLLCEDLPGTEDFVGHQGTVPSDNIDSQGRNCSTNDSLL
Chain of Beta-3 adrenergic receptor (P13945 whole entry): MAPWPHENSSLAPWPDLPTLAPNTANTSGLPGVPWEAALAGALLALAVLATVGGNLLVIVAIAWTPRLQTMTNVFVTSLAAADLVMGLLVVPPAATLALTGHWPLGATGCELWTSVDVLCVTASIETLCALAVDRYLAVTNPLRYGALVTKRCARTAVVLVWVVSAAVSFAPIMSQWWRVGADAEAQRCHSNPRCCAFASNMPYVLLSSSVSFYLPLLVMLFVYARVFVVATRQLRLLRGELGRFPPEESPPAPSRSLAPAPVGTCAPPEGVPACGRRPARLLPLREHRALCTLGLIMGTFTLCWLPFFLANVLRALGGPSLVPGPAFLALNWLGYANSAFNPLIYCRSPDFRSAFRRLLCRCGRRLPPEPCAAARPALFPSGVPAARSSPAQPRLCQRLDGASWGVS

- EC50 [1]: 0.021 µM
- Intrinsic activity [2]: 4%
- Ratio EC50 (Homo sapiens): > 476
- Intrinsic activity [3]: 71%
- EC50 [4]: > 10 µM
- EC50 [5]: > 10 µM
- EC50 [6]: > 10 µM
Compound: Cc1n[nH]c2cc(OCCNC[C@H](O)c3cccc(NS(C)(=O)=O)c3)ccc12
- Activity (Rattus norvegicus [7]): 7.9%
- Activity (Rattus norvegicus [8]): 24.2%
